# Results from ChEMBL document CHEMBL1121917, “Structure--activity relationships in a broad-spectrum anthelmintic series. Acid chloride phenylhydrazones. 1. Aryl substitutions and chloride variations” (1981).
# Key:
# Ovis aries [1] = assay: Percent reduction in Strongyloides eggs per gram, after treatment with 400 mg/kg dose of compound in sheep perorally; assay type: functional, Egg; conditions: route oral
# Method in brief: (§1)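 Naturally parasitized lambs, dosed orally either with a suspension by stomach tube or with finely ground compound in gelatin capsules by balling gun. Activity was scored by the clinical test method, meaning a significant fall in helminth egg counts after treatment.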
# Ovis aries [2] = assay: Percent reduction in Oesophagostomum eggs per gram, after treatment with 150 mg/kg dose of compound in sheep perorally; assay type: functional, Egg; conditions: route oral
# Method in brief: (§2)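 Naturally parasitized lambs were dosed orally at the stated mg/kg. Dosing was either as a suspension of finely ground compound by stomach tube, or as ground compound weighed into gelatin capsules and given by balling gun. Activity was scored by the clinical test method: the decrease in posttreatment helminth eggs per gram.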
# Canis familiaris [3] = species on record: Canis familiaris; assay: Percent reduction in Uncinaria eggs per gram, after treatment with 275 mg/dog dose of compound in a single treatment; assay type: functional, Canis lupus familiaris, Egg
# Ovis aries [4] = assay: Percent reduction in Trichuris eggs per gram, after treatment with 300 mg/kg dose of compound in sheep perorally; assay type: functional, Egg; conditions: route oral
# Ovis aries [5] = assay: Percent reduction in Trichuris eggs per gram, after treatment with 100 mg/kg dose of compound in sheep perorally; assay type: functional, Egg; conditions: route oral
# Ovis aries [6] = assay: Percent reduction in Haemonchus eggs per gram, after treatment with 100 mg/kg dose of compound in sheep perorally; assay type: functional, Egg; conditions: route oral
# Method in brief: (§3)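 Naturally parasitized lambs received compound orally, either as the aqueous suspension by stomach tube or as finely ground powder in gelatin capsules by balling gun. Activity was judged by the clinical test method, as a significant decrease in posttreatment helminth egg counts.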
# Ovis aries [7] = assay: Percent reduction in Ostertagia eggs per gram, after treatment with 150 mg/kg dose of compound in sheep perorally; assay type: functional, Egg; conditions: route oral; method in brief: as §2
# Ovis aries [8] = assay: Percent reduction in Oesophagostomum eggs per gram, after treatment with 300 mg/kg dose of compound in sheep perorally; assay type: functional, Egg; conditions: route oral; method in brief: as §2
# Ovis aries [9] = assay: Percent reduction in Haemonchus eggs per gram, after treatment with 200 mg/kg dose of compound in sheep perorally; assay type: functional, Egg; conditions: route oral; method in brief: as §2
# Ovis aries [10] = assay: Percent reduction in Strongyloides eggs per gram, after treatment with 300 mg/kg dose of compound in sheep perorally; assay type: functional, Egg; conditions: route oral; method in brief: as §1
# Ovis aries [11] = assay: Percent reduction in Haemonchus eggs per gram, after treatment with 300 mg/kg dose of compound in sheep perorally; assay type: functional, Egg; conditions: route oral; method in brief: as §2
# Ovis aries [12] = assay: Percent reduction in Nematodirus eggs per gram, after treatment with 300 mg/kg dose of compound in sheep perorally; assay type: functional, Egg; conditions: route oral; method in brief: as §2
# Ovis aries [13] = assay: Percent reduction in Nematodirus eggs per gram, after treatment with 200 mg/kg dose of compound in sheep perorally; assay type: functional, Egg; conditions: route oral; method in brief: as §2
# Ovis aries [14] = assay: Percent reduction in Strongyloides eggs per gram, after treatment with 100 mg/kg dose of compound in sheep perorally; assay type: functional, Egg; conditions: route oral; method in brief: as §1
# Ovis aries [15] = assay: Percent reduction in Ostertagia eggs per gram, after treatment with 400 mg/kg dose of compound in sheep perorally; assay type: functional, Egg; conditions: route oral; method in brief: as §1
# Ovis aries [16] = assay: Percent reduction in Trichostrongylus eggs per gram, after treatment with 400 mg/kg dose of compound in sheep perorally; assay type: functional, Egg; conditions: route oral
# Ovis aries [17] = assay: Percent reduction in Trichostrongylus eggs per gram, after treatment with 150 mg/kg dose of compound in sheep perorally; assay type: functional, Egg; conditions: route oral
# Ovis aries [18] = assay: Percent reduction in Strongyloides eggs per gram, after treatment with 150 mg/kg dose of compound in sheep perorally; assay type: functional, Egg; conditions: route oral; method in brief: as §1
# Canis familiaris [19] = species on record: Canis familiaris; assay: Percent reduction in Ancylostoma eggs per gram, after treatment with 250 mg/dog dose of compound in a single treatment; assay type: functional, Canis lupus familiaris, Egg
# Method in brief: (§4)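 Dogs naturally infected with Toxascaris leonina were experimentally infected with mixed Ancylostoma caninum and Uncinaria stenocephala larvae. Finely ground compound was given orally in gelatin capsules. Fecal egg counts were taken three times before and three times after treatment, and activity was taken as the fall in egg counts.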
# Ovis aries [20] = assay: Percent reduction in Nematodirus eggs per gram, after treatment with 400 mg/kg dose of compound in sheep perorally; assay type: functional, Egg; conditions: route oral; method in brief: as §2
# Ovis aries [21] = assay: Percent reduction in Trichostrongylus eggs per gram, after treatment with 300 mg/kg dose of compound in sheep perorally; assay type: functional, Egg; conditions: route oral
# Mus musculus [22] = species on record: Mus musculus; assay: Percent clearance of Nematospiroides dubius from mouse oral treatment of 0.25 mg/mouse/day of compound; assay type: functional
# Method in brief: (§5)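 Mice naturally carrying Syphacia obvelata were experimentally infected with Nematospiroides dubius and Hymenolepis nana, then grouped after a 2-week prepatency. Finely ground compound was suspended in aqueous 0.10% carboxymethylcellulose, 0.04% polysorbate 80 and 0.0042% polyparaben, and 0.1 mL was given orally by cannula once daily for 4 days to five mice. Necropsy followed 2 days later, scoring presence or absence of each parasite. Control clearance was subtracted from the treated clearance.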
# Ovis aries [23] = assay: Percent reduction in Trichostrongylus eggs per gram, after treatment with 100 mg/kg dose of compound in sheep perorally; assay type: functional, Egg; conditions: route oral
# Method in brief: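 Lambs naturally parasitized with helminths. Finely ground compound was given orally, either as an aqueous suspension by stomach tube or weighed into gelatin capsules given by balling gun. Activity was assessed by the clinical test method: the reduction in helminth egg counts after treatment.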
# Ovis aries [24] = assay: Percent reduction in Haemonchus eggs per gram, after treatment with 150 mg/kg dose of compound in sheep perorally; assay type: functional, Egg; conditions: route oral; method in brief: as §3
# Canis familiaris [25] = species on record: Canis familiaris; assay: Percent reduction in Uncinaria eggs per gram, after treatment with 250 mg/dog dose of compound in a single treatment; assay type: functional, Canis lupus familiaris, Egg
# Ovis aries [26] = assay: Percent reduction in Oesophagostomum eggs per gram, after treatment with 200 mg/kg dose of compound in sheep perorally; assay type: functional, Egg; conditions: route oral; method in brief: as §2
# Ovis aries [27] = assay: Percent reduction in Trichuris eggs per gram, after treatment with 200 mg/kg dose of compound in sheep perorally; assay type: functional, Egg; conditions: route oral
# Ovis aries [28] = assay: Percent reduction in Strongyloides eggs per gram, after treatment with 200 mg/kg dose of compound in sheep perorally; assay type: functional, Egg; conditions: route oral; method in brief: as §1
# Canis familiaris [29] = species on record: Canis familiaris; assay: Percent reduction in Uncinaria eggs per gram, after treatment with 200 mg/dog dose of compound in a single treatment; assay type: functional, Canis lupus familiaris, Egg
# Method in brief: (§6)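 Dogs naturally infected with Toxascaris leonina were experimentally infected with mixed Ancylostoma caninum and Uncinaria stenocephala larvae. Finely ground compound was given orally in gelatin capsules. Three egg count determinations were made before and three after treatment in each experiment.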
# Canis familiaris [30] = species on record: Canis familiaris; assay: Percent reduction in Ancylostoma eggs per gram, after treatment with 275 mg/dog dose of compound in a single treatment; assay type: functional, Canis lupus familiaris, Egg; method in brief: as §4
# Canis familiaris [31] = species on record: Canis familiaris; assay: Percent reduction in Toxascaris eggs per gram, after treatment with 200 mg/dog dose of compound in a single treatment; assay type: functional, Canis lupus familiaris, Egg; method in brief: as §6
# Ovis aries [32] = assay: Percent reduction in Moniezia eggs per gram, after treatment with 150 mg/kg dose of compound in sheep perorally; assay type: functional, Egg; conditions: route oral; method in brief: as §2
# Ovis aries [33] = assay: Percent reduction in Cooperia eggs per gram, after treatment with 100 mg/kg dose of compound in sheep perorally; assay type: functional, Egg; conditions: route oral; method in brief: as §3
# Ovis aries [34] = assay: Percent reduction in Ostertagia eggs per gram, after treatment with 100 mg/kg dose of compound in sheep perorally; assay type: functional, Egg; conditions: route oral; method in brief: as §2
# Ovis aries [35] = assay: Percent reduction in Nematodirus eggs per gram, after treatment with 100 mg/kg dose of compound in sheep perorally; assay type: functional, Egg; conditions: route oral; method in brief: as §2
# Ovis aries [36] = assay: Percent reduction in Oesophagostomum eggs per gram, after treatment with 100 mg/kg dose of compound in sheep perorally; assay type: functional, Egg; conditions: route oral; method in brief: as §2
# Ovis aries [37] = assay: Percent reduction in Ostertagia eggs per gram, after treatment with 200 mg/kg dose of compound in sheep perorally; assay type: functional, Egg; conditions: route oral; method in brief: as §1
# Ovis aries [38] = assay: Percent reduction in Haemonchus eggs per gram, after treatment with 400 mg/kg dose of compound in sheep perorally; assay type: functional, Egg; conditions: route oral; method in brief: as §2
# Ovis aries [39] = assay: Percent reduction in Trichostrongylus eggs per gram, after treatment with 200 mg/kg dose of compound in sheep perorally; assay type: functional, Egg; conditions: route oral
# Canis familiaris [40] = species on record: Canis familiaris; assay: Percent reduction in Trichuris eggs per gram, after treatment with 200 mg/dog dose of compound in a single treatment; assay type: functional, Canis lupus familiaris, Egg
# Canis familiaris [41] = species on record: Canis familiaris; assay: Percent reduction in Ancylostoma eggs per gram, after treatment with 200 mg/dog dose of compound in a single treatment; assay type: functional, Canis lupus familiaris, Egg; method in brief: as §4
# Ovis aries [42] = assay: Percent reduction in Trichuris eggs per gram, after treatment with 150 mg/kg dose of compound in sheep perorally; assay type: functional, Egg; conditions: route oral
# Ovis aries [43] = assay: Percent reduction in Ostertagia eggs per gram, after treatment with 300 mg/kg dose of compound in sheep perorally; assay type: functional, Egg; conditions: route oral; method in brief: as §1
# Mus musculus [44] = species on record: Mus musculus; assay: Percent clearance of Syphacaia obvelata from mouse after oral treatment of 0.25 mg/mouse/day of compound; assay type: functional; method in brief: as §5
# Ovis aries [45] = assay: Percent reduction in Trichuris eggs per gram, after treatment with 400 mg/kg dose of compound in sheep perorally; assay type: functional, Egg; conditions: route oral
# Ovis aries [46] = assay: Percent reduction in Nematodirus eggs per gram, after treatment with 150 mg/kg dose of compound in sheep perorally; assay type: functional, Egg; conditions: route oral; method in brief: as §2
# Ovis aries [47] = assay: Percent reduction in Nematodirus eggs per gram, after treatment with 200 mg/kg dose of compound perorally in sheep; assay type: functional, Egg; conditions: route oral; method in brief: as §2
# Mus musculus [48] = species on record: Mus musculus; assay: Percent clearance of Hymenolepis nana from mouse after oral treatment of 0.45 mg/mouse/day; assay type: functional; method in brief: as §5
# Ovis aries [49] = assay: Percent reduction in Trichuris eggs per gram, after treatment with 200 mg/kg dose of compound perorally in sheep; assay type: functional, Egg; conditions: dose 100 mg/kg; route oral; in the assay text read “100 mg/kg” for “200 mg/kg”; method in brief: as §1
# Ovis aries [50] = assay: Percent reduction in Haemonchus eggs per gram, after treatment with 200 mg/kg dose of compound perorally in sheep; assay type: functional, Egg; conditions: dose 100 mg/kg; route oral; in the assay text read “100 mg/kg” for “200 mg/kg”; method in brief: as §2
# Mus musculus [51] = species on record: Mus musculus; assay: Percent clearance of Nematospiroides dubius from mouse after oral treatment of 0.45 mg/mouse/day; assay type: functional; method in brief: as §5
# Ovis aries [52] = assay: Percent reduction in Oesophagostomum eggs per gram, after treatment with 200 mg/kg dose of compound perorally in sheep; assay type: functional, Egg; conditions: dose 100 mg/kg; route oral; in the assay text read “100 mg/kg” for “200 mg/kg”; method in brief: as §2
smiles,measurement,setting,value
Cc1ccc(/C(Cl)=N/Nc2ccccc2)cc1,Reduction,Ovis aries [1],100%
same,Reduction,Ovis aries [2],79%
same,Reduction,Canis familiaris [3],99.8%
same,Reduction,Ovis aries [4],0%
same,Reduction,Ovis aries [5],29%
same,Reduction,Ovis aries [6],84%
same,Reduction,Ovis aries [7],100%
same,Reduction,Ovis aries [8],100%
same,Reduction,Ovis aries [9],100%
same,Reduction,Ovis aries [10],100%
same,Reduction,Ovis aries [11],100%
same,Reduction,Ovis aries [12],100%
same,Reduction,Ovis aries [13],100%
same,Reduction,Ovis aries [14],99%
same,Reduction,Ovis aries [15],100%
same,Reduction,Ovis aries [16],100%
same,Reduction,Ovis aries [17],98%
same,Reduction,Ovis aries [18],100%
same,Reduction,Canis familiaris [19],100%
same,Reduction,Ovis aries [20],100%
same,Reduction,Ovis aries [21],100%
same,Parasite_Clearance,Mus musculus [22],20%
same,Reduction,Ovis aries [23],73%
same,Reduction,Ovis aries [24],100%
same,Reduction,Canis familiaris [25],100%
same,Reduction,Ovis aries [26],100%
same,Reduction,Ovis aries [27],0%
same,Reduction,Ovis aries [28],37%
same,Reduction,Canis familiaris [29],100%
same,Reduction,Canis familiaris [30],100%
same,Reduction,Canis familiaris [31],100%
same,Reduction,Ovis aries [32],100%
same,Reduction,Ovis aries [33],100%
same,Reduction,Ovis aries [34],96%
same,Reduction,Ovis aries [35],100%
same,Reduction,Ovis aries [36],100%
same,Reduction,Ovis aries [37],100%
same,Reduction,Ovis aries [38],100%
same,Reduction,Ovis aries [39],100%
same,Reduction,Canis familiaris [40],100%
same,Reduction,Canis familiaris [41],100%
same,Reduction,Ovis aries [42],25%
same,Reduction,Ovis aries [43],100%
same,Parasite_Clearance,Mus musculus [44],100%
same,Reduction,Ovis aries [45],0%
same,Reduction,Ovis aries [46],100%
Cl/C(=N\Nc1ccccc1)c1ccccc1,Reduction,Ovis aries [47],100%
same,Parasite_Clearance,Mus musculus [48],40%
same,Reduction,Ovis aries [49],0%
same,Reduction,Ovis aries [50],87%
same,Parasite_Clearance,Mus musculus [51],100%
same,Reduction,Ovis aries [52],89%
